Fam108B inh – blocks mouse Fam108B hydrolase in RBBP9 counter-screen. 0.33% of 300,000 active. inhibition, % at 9.51 µM. AID 1947. recombinant Fam108B, FP-Rh probe fluorescence polarization;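 active = inhibition above the screen mean inhibition plus 3 SD, computed separately per campaign, cut at about 18% in these data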;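 note: inhibitors lower polarization as less probe binds the enzyme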
PME-1 inh – PME-1 (human) inhibition | inhibition, % at 5.9 µM | Q9Y570 | 0.53% of 320,000 active | recombinant PME-1, FP-Rh probe fluorescence polarization;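 active = inhibition above the campaign mean of all compounds plus 3 SD, cut at about 26% in these data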;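 note: competitive labeling of PME-1 active site by serine hydrolase directed probe; 0% = PME-1 with DMSO and 100% = wells lacking PME-1 enzyme; inhibitors block probe labeling so polarization falls and inhibition rises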
LYPLA2 inh – counter-screen for PME1 inhibitors: inhibitors of human LYPLA2; recombinant LYPLA2, FP-Rh probe fluorescence polarization; 0.38% of 320,000 active; O95372; inhibition, % at 5.9 µM;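 active = inhibition above the screen-wide mean plus 3 SD, limit set per campaign, cut at about 26% in these data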;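 note: 0% = LYPLA2 with DMSO and 100% = wells lacking LYPLA2 enzyme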
Target sequence (O95372 whole entry, looked up): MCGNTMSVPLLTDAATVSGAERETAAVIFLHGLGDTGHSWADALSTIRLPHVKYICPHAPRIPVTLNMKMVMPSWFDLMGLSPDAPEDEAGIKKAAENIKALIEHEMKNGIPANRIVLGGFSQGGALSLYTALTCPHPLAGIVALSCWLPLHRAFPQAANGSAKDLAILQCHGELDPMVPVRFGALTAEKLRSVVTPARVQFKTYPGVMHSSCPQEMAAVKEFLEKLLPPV
RBBP9 inhibitor – inhibitors of human serine hydrolase RBBP9; AID 1515; 0.2% of 220,000 active; O75884; inhibition, % at 7.94 µM; recombinant RBBP9, FP-Rh probe fluorescence polarization;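 active = inhibition above the campaign mean of all tested compounds plus 3 SD, cut at about 14% in these data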;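 note: plate controls were DMSO wells with RBBP9 for no effect and wells lacking RBBP9 protein for full effect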
Target sequence (O75884 whole entry, looked up): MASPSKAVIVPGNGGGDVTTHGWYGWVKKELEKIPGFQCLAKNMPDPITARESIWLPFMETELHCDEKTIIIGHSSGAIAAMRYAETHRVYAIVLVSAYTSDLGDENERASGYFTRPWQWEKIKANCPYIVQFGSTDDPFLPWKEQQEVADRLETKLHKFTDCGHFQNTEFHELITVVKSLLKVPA
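System: RBBP9 protein | Quantity: 2.5 µM RBBP9 dispensing solution, before mixing | Reagent: FP-Rh probe, 375 nM dispensing solution | Timing: Enzyme-compound preincubation 30 min, then probe labeling 45 min, 25 °C | Measured by: Fluorescence polarization | Read-out: % inhibition | Replication: One well per compound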
LYPLA1 counter – counter-screen for PME1 inhibitors: inhibitors of human LYPLA1. recombinant LYPLA1, FP-Rh probe fluorescence polarization. inhibition, % at 5.9 µM. 0.16% of 320,000 active. AID 2174;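 active = inhibition above the mean of all tested compounds plus 3 SD, set per campaign, cut at about 14% in these data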;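 note: inhibitors block serine hydrolase probe labeling of LYPLA1 so polarization falls; 0% = enzyme with DMSO and 100% = wells lacking LYPLA1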
Target sequence (O75608 whole entry, looked up): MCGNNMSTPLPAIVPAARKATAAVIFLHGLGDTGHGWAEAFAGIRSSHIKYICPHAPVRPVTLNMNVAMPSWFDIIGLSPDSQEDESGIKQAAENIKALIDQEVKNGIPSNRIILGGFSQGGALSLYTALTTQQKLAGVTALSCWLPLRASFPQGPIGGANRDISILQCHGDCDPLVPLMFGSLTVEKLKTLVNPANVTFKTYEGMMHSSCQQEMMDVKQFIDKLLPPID
PAD4 inh – PAD4 (human) enzyme inhibition. Q9UM07. 0.41% of 330,000 active. inhibition, % at 6.36 µM. recombinant PAD4, RCA probe fluorescence polarization;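 active = percent inhibition above a cutoff equal to the mean of all tested compounds plus 3 SD, cut at about 15% in these data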;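 note: 0% = PAD4 with RCA probe and DMSO and 100% = probe without PAD4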
Fam108b confirm – Fam108b (mouse) hydrolase inhibition, confirmation assay | inhibition, % at 9.51 µM | recombinant Fam108b, FP-Rh probe fluorescence polarization | shares compounds with Fam108B inh | 44% of 930 active | AID 1978;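 active = inhibition above a limit from the primary screen, the mean over all compounds plus 3 SD, cut at about 19% in these data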;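 note: 0% = median of active Fam108b wells and 100% = catalytically dead S170A mutant; inhibitors free the probe so polarization falls as inhibition rises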
Fam108b inh – mouse ABHD17B inhibition; shares compounds with Fam108B inh; recombinant Fam108b, gel-based ABPP, fluorophosphonate probe; inhibition, % at 20 µM; 44% of 260 active; AID 588649; in the data active = inhibition above about 40%
LYPLA1 conf – counter-screen for PME1 inhibitors: confirmation of human LYPLA1 inhibitors | 69% of 480 active | inhibition, % at 5.9 µM | recombinant LYPLA1, FP-Rh probe fluorescence polarization | shares compounds with LYPLA1 counter;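 active = mean inhibition across replicates above the hit cutoff set in the primary screen, cut at about 15% in these data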;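 note: loss of FP-Rh probe labeling of LYPLA1 seen as lower polarization; 0% = LYPLA1 with DMSO and 100% = wells lacking LYPLA1 enzyme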
LYPLA2 confirm – counter-screen for PME1 inhibitors: confirmation of human LYPLA2 inhibitors. shares compounds with LYPLA2 inh. recombinant LYPLA2, FP-Rh probe fluorescence polarization. inhibition, % at 5.9 µM. 72% of 1,100 active. AID 2232;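 active = mean inhibition across replicates above the hit cutoff set in the primary screen, cut at about 26% in these data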;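 note: blocked labeling of the enzyme by serine hydrolase FP-Rh probe lowers polarization; 0% = enzyme with DMSO and 100% = wells lacking LYPLA2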
PAD4 confirm – confirmation of human PAD4 inhibitors; shares compounds with PAD4 inh; recombinant PAD4, RCA probe fluorescence polarization; inhibition, % at 6.36 µM; 28% of 1,200 active;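 active = mean inhibition across replicates above the hit cutoff set by the earlier primary screen, cut at about 15% in these data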;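 note: inhibitors block active-site labeling by the probe so polarization falls; 0% = PAD4 with probe and DMSO and 100% = probe without PAD4 enzyme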
The depositor's hits bear a star. This is a sample that favours compounds with a hit; in the whole collection about 1.3% have one here.

Cn1c(=O)c(N)c2c3c(c(Br)ccc31)C(=O)c1ccccc1-2 was read as Fam108B inh 29*, PME-1 inh 37*, LYPLA2 inh 29*, RBBP9 inhibitor 0, LYPLA1 counter 17*, PAD4 inh 106*, Fam108b confirm 26*, LYPLA1 conf 21* and PAD4 confirm 126*.
`CCCCN(C(=O)C(C)(C)Oc1ccc(Cl)cc1)c1c(N)n(CCC)c(=O)[nH]c1=O` gave PME-1 inh 2, LYPLA2 inh -4, LYPLA1 counter -1 and PAD4 inh -2.
O=C(c1ccc([N+](=O)[O-])cc1)N1CCN(C(=O)C2CCCCC2)CC1 was read as Fam108B inh 2, PME-1 inh 5, LYPLA2 inh 4, LYPLA1 counter 2 and PAD4 inh 0.
CCOc1ccc(C(=O)CSc2nnc3ccccn23)cc1 was read as Fam108B inh 2, PME-1 inh -5, LYPLA2 inh 3, RBBP9 inhibitor -11, LYPLA1 counter 1 and PAD4 inh -1.
For CCOC(=O)c1c(C)oc2c1c(CN1CCN(C(=O)OCC)CC1)c(O)c1ccccc12 the results were Fam108B inh 7, PME-1 inh 11, LYPLA2 inh -4, RBBP9 inhibitor 0, LYPLA1 counter -1 and PAD4 inh -2.
Screening CCOc1ccccc1CNc1ccc(O)cc1 returned RBBP9 inhibitor 6.
`COc1ccc(C2=CC(=O)CC(C)(C)C2)cc1OC` gave PME-1 inh 24, LYPLA2 inh 8, LYPLA1 counter 7 and PAD4 inh 3.
`Cc1cc2nc3ccc(N(C)C)cc3nc2cc1N` gave Fam108B inh 32*, PME-1 inh 40*, LYPLA2 inh 33*, LYPLA1 counter 32*, PAD4 inh 29*, Fam108b confirm 19*, LYPLA1 conf 19*, LYPLA2 confirm 24 and PAD4 confirm 31*.
For Oc1cccc(Nc2nc(O)c(/C=C3\C=Nc4ccccc43)s2)c1 the results were Fam108B inh 44*, PME-1 inh 28*, LYPLA2 inh -21, RBBP9 inhibitor 17*, LYPLA1 counter -19, PAD4 inh -22 and Fam108b confirm 16.
Screening CC(C)N(C(=O)Nc1ccc2nsnc2c1)C(C)C returned Fam108B inh 55*, PME-1 inh 32*, LYPLA2 inh 73*, RBBP9 inhibitor 2, LYPLA1 counter 71*, PAD4 inh 78*, Fam108b confirm 33*, Fam108b inh 0, LYPLA1 conf 10, LYPLA2 confirm 31* and PAD4 confirm 1.
Screening Cc1ccc(N2CCN(CCCN3C(=O)C4CCCN4C3=O)CC2)cc1 (stereo not drawn) returned Fam108B inh 3, PME-1 inh 9, LYPLA2 inh 6, RBBP9 inhibitor -7, LYPLA1 counter 6 and PAD4 inh 1.
`Cc1ccc(Cl)cc1NC1=C/C(=N\S(=O)(=O)c2cccs2)c2ccccc2C1=O` gave Fam108B inh 24*, PME-1 inh 24, LYPLA2 inh 4, RBBP9 inhibitor -6, LYPLA1 counter 0, PAD4 inh 52*, Fam108b confirm 20* and PAD4 confirm 54*.
`COC(=O)c1ccc2c(c1)S(=O)(=O)NC(=NCc1ccco1)S2` gave Fam108B inh 2, PME-1 inh 4, LYPLA2 inh 1, RBBP9 inhibitor -4, LYPLA1 counter -2 and PAD4 inh 1.
CCOc1ccc(-n2c(=S)sc3c(=O)n(-c4ccccc4)c(SCC(=O)O)nc32)cc1 was read as Fam108B inh -1, PME-1 inh 6, LYPLA2 inh 0, LYPLA1 counter -4 and PAD4 inh 0.
For C/C(=N\Nc1ccc(S(=O)(=O)Nc2ccc(Cl)cc2)cc1[N+](=O)[O-])c1ccc(N2CCOCC2)cc1 the results were Fam108B inh 35*, PME-1 inh 2, LYPLA2 inh 1, RBBP9 inhibitor 4, LYPLA1 counter -2, PAD4 inh -2 and Fam108b confirm 5.
For Cc1cc(C)n2[nH]c(=O)c(N=Nc3ccccc3)c2n1 the results were Fam108B inh -5, PME-1 inh -8, LYPLA2 inh -11, RBBP9 inhibitor -1, LYPLA1 counter -4 and PAD4 inh -11.
Oc1ccc(C=NNc2ccnc3cc(Cl)ccc23)c(O)c1O was read as Fam108b inh 80*.
Screening COc1ccc(NC(=S)Nc2ccc3nsnc3c2)cc1 returned Fam108B inh 29*, PME-1 inh 36*, LYPLA2 inh 86*, RBBP9 inhibitor -4, LYPLA1 counter 61*, PAD4 inh 68*, Fam108b confirm 40*, Fam108b inh 55*, LYPLA1 conf 0, LYPLA2 confirm 20 and PAD4 confirm -4.
Screening O=C1C=C(N2CCCCC2)c2ccccc2C1=O returned Fam108B inh 69*, PME-1 inh 40*, LYPLA2 inh 27*, LYPLA1 counter 40*, PAD4 inh 65*, Fam108b confirm 82*, Fam108b inh 0, LYPLA1 conf 37*, LYPLA2 confirm 32* and PAD4 confirm 61*.
`CC(Sc1nc(N)cc(=O)[nH]1)C(=O)Nc1sc2c(c1C#N)CCCC2` (stereo not drawn) gave Fam108B inh -1, PME-1 inh 0, LYPLA2 inh 9, RBBP9 inhibitor -6, LYPLA1 counter 30*, PAD4 inh 1 and LYPLA1 conf 39*.
